Reference: ChEMBL document CHEMBL1149480, “Discovery of a novel series of inhibitors of human cytomegalovirus primase” (Bioorg Med Chem Lett, 2006)
Calls of active or inactive are those of the source. The rule behind the calls is not given here.

What was measured:
[1] = system: Human gammaherpesvirus 4; assay: Antiviral activity against EBV; format: functional, organism-based
[2] = Ratio of antiviral activity against human CMV to rhesus CMV; format: functional, Cercopithecine herpesvirus 8
[3] = system: Caviid betaherpesvirus 2; assay: Antiviral activity against guinea pig CMV; format: functional, organism-based
[4] = system: Human immunodeficiency virus; assay: Antiviral activity against HIV; format: functional, organism-based
[5] = system: Human alphaherpesvirus 1; assay: Antiviral activity against HSV; format: functional, organism-based
[6] = system: Murid betaherpesvirus 1; assay: Antiviral activity against mouse CMV; format: functional, organism-based
[7] = system: HFF; assay: Antiviral activity against human CMV by dot blot assay in HFF cells; format: functional, cell-based
In short: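 Dot blot DNA replication readout. HFF cells were seeded at 2 × 10^4 cells/well and infected with rhCMVLuc, clinical isolates or wild-type virus, then incubated 72 h with drug. Cells were lysed in 0.4 N NaOH, 0.5 M EDTA, applied to membrane by microfiltration and UV-crosslinked. DNA was hybridized to a hCMV-specific 32P probe and detected by phosphorimaging.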

[8] = system: Human betaherpesvirus 6; assay: Antiviral activity against HHV6; format: functional, organism-based
[9] = system: Murid betaherpesvirus 2; assay: Antiviral activity against rat CMV; format: functional, organism-based
[10] = system: Human betaherpesvirus 5; assay: Inhibition of human CMV growth by viral yield assay; format: functional
In short: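 Viral yield: once CPE appeared, well supernatants were serially diluted 1:2 sixteen times and used to infect fresh HFF cells (10^4/well). Inoculum was removed after 1 h; cells were incubated 5–7 days until CPE. Yield was quantified and IC99.9 taken as the drug concentration giving 99.9% inhibition of replication.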

[11] = system: Human betaherpesvirus 5; assay: Inhibition of human CMV growth by plaque reduction assay; format: functional
In short: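 Plaques counted after 10-day incubation of 10^5 cells infected with 1000 pfu of wild-type, clinical-isolate or resistant virus; IC99.9 is the drug amount inhibiting plaque formation by 99.9%.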

[12] = system: Jurkat; assay: Cytotoxicity against human Jurkat cells; format: functional, cell-based
In short: (§1)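 HFF or Jurkat cells were seeded and compound added 3 h later. Alamar blue staining at 0, 24, 48 and 72 h, then a further 3 h incubation, with fluorescence read-out. IC50 is the concentration inhibiting cell growth by 50%.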

[13] = system: HFF; assay: Cytotoxicity against HFF cells; format: functional, cell-based; conditions: Homo sapiens; in short: as §1
[14] = system: HFF; assay: Antiviral activity against human CMV by luciferase reporter gene assay in HFF cells; format: functional, cell-based
In short: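 HFF cells (10^4/well) were rested 2 h, then infected with rhCMVLuc at MOI 1 pfu/cell. Inoculum was removed after 1 h and drug added (0.005–5 µM or 0.05–50 µM) for 48 h at 37 °C. Luciferase was read with Mg(OAc)2, 30 mM Tricine pH 7.8 and 200 µM EDTA. IC50 is 50% inhibition of hCMV DNA replication.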

[15] = system: DNA primase UL70 (Human cytomegalovirus); assay: Binding affinity to human CMV UL70 primase by immunoprecipitation assay; conditions: Human betaherpesvirus 5; tested as the 3H-labelled form

| Structure (SMILES) | Activity [1] | Selectivity ratio [2] | Activity [3] | Activity [4] | Activity [5] | Activity [6] | Activity [8] | Activity [9] | IC50 [14] [nM] | also measured |
| --- | --- | --- | --- | --- | --- | --- | --- | --- | --- | --- |
| CCCCN(C)c1nc(C)c([N+](=O)[O-])c(-n2ccnc2C)n1 | inactive | >=10 | inactive | inactive | inactive | inactive | inactive | inactive | – | IC50 [7]: 300 nM |
| Nc1ccn(C[C@@H](CO)OCP(=O)(O)O)c(=O)n1.O.O [CIDOFOVIR] | – | – | – | – | – | – | – | – | – | IC100 [10]: 1 µM; IC100 [11]: 2.5 µM; IC50 [12]: 100000 nM; IC50 [13]: > 100000 nM |
| Cc1nc(N(C)Cc2ccccc2)nc(-n2ccnc2C)c1C#N | inactive | >=10 | inactive | inactive | inactive | inactive | inactive | inactive | > 30000 | – |
| Cc1nc(N2CCC(C)CC2)nc(-n2ccnc2C)c1[N+](=O)[O-] | inactive | >=10 | inactive | inactive | inactive | inactive | inactive | inactive | – | IC50 [7]: 300 nM |
| Cc1nccn1-c1nc(N(C)Cc2ccccc2)nc(C(C)C)c1[N+](=O)[O-] | inactive | >=10 | inactive | inactive | inactive | inactive | inactive | inactive | 3000 | – |
| Cc1nc(N(C)Cc2ccccc2)nc(-n2ccnc2C)n1 | inactive | >=10 | inactive | inactive | inactive | inactive | inactive | inactive | > 30000 | – |
| Cc1nccn1-c1nc(N(C)Cc2ccccc2)nc2c1S(=O)(=O)CC2 | inactive | >=10 | inactive | inactive | inactive | inactive | inactive | inactive | > 30000 | – |
| Cc1nc(NC2CCc3ccccc32)nc(-n2ccnc2C)c1[N+](=O)[O-] (stereo not given) | inactive | >=10 | inactive | inactive | inactive | inactive | inactive | inactive | – | IC100 [10]: 0.1 µM; IC100 [11]: 0.5 µM; IC50 [12]: 100000 nM; IC50 [13]: > 100000 nM; IC50 [7]: 53 nM |
| Cc1nc(N(C)Cc2ccccc2)nc(-n2ccnc2)c1[N+](=O)[O-] | inactive | >=10 | inactive | inactive | inactive | inactive | inactive | inactive | 20 | – |
| Cc1nc(N(C)Cc2ccccc2)nc(-n2ccnc2C(C)C)c1[N+](=O)[O-] | inactive | >=10 | inactive | inactive | inactive | inactive | inactive | inactive | 770 | – |
| Cc1cn(-c2nc(N(C)Cc3ccccc3)nc(C)c2[N+](=O)[O-])cn1 | inactive | >=10 | inactive | inactive | inactive | inactive | inactive | inactive | 10000 | – |
| Cc1nccn1-c1nc(N(C)Cc2ccccc2)nc(CCN(C)C)c1[N+](=O)[O-] | inactive | >=10 | inactive | inactive | inactive | inactive | inactive | inactive | 6000 | – |
| Cc1cc(-n2ccnc2C)nc(N(C)Cc2ccccc2)n1 | inactive | >=10 | inactive | inactive | inactive | inactive | inactive | inactive | > 30000 | – |
| Cc1nc(N(C)c2ccccc2)nc(-n2ccnc2C)c1[N+](=O)[O-] | inactive | >=10 | inactive | inactive | inactive | inactive | inactive | inactive | 550 | IC100 [10]: 2 µM; IC100 [11]: 2.5 µM; IC50 [12]: 80000 nM; IC50 [13]: 100000 nM; IC50 [7]: 300 nM |
| [3H]CC([3H])c1nc(N(C)Cc2ccccc2)nc(-n2ccnc2C)c1[N+](=O)[O-] (stereo not given) | – | >=10 | – | – | – | – | – | – | – | – |
| Cc1nccn1-c1nc(N(C)Cc2ccccc2)nc(Cl)c1[N+](=O)[O-] | inactive | >=10 | inactive | inactive | inactive | inactive | inactive | inactive | > 30000 | – |
| CCc1nccn1-c1nc(N(C)Cc2ccccc2)nc(C)c1[N+](=O)[O-] | inactive | >=10 | inactive | inactive | inactive | inactive | inactive | inactive | 190 | – |
| CCc1nc(N(C)Cc2ccccc2)nc(-n2ccnc2C)c1[N+](=O)[O-] | inactive | >=10 | inactive | inactive | inactive | inactive | inactive | inactive | 170 | Activity ([1]; tested as the 3H-labelled form): inactive; Activity [15]: Active; Activity ([3]; tested as the 3H-labelled form): inactive; Activity ([4]; tested as the 3H-labelled form): inactive; Activity ([5]; tested as the 3H-labelled form): inactive; Activity ([6]; tested as the 3H-labelled form): inactive; Activity ([8]; tested as the 3H-labelled form): inactive; Activity ([9]; tested as the 3H-labelled form): inactive |
| Cc1nc(N(C)Cc2ccccc2)nc(-n2c(C)nc3ccccc32)c1[N+](=O)[O-] | inactive | >=10 | inactive | inactive | inactive | inactive | inactive | inactive | > 30000 | – |
| Cc1nc(N(C)Cc2ccccc2)nc(-n2ccnc2C)c1[N+](=O)[O-] | inactive | >=10 | inactive | inactive | inactive | inactive | inactive | inactive | 39 | IC100 [10]: 0.2 µM; IC100 [11]: 0.5 µM; IC50 [12]: 25000 nM; IC50 [13]: > 100000 nM; IC50 [7]: 61 nM |
| Cc1nccn1-c1nc(N(C)Cc2ccccc2)ncc1[N+](=O)[O-] | inactive | >=10 | inactive | inactive | inactive | inactive | inactive | inactive | 3000 | – |
| Nc1nc2c(ncn2COC(CO)CO)c(=O)[nH]1 [GANCICLOVIR] | – | – | – | – | – | – | – | – | – | IC100 [10]: 5 µM; IC100 [11]: 10 µM; IC50 [12]: > 100000 nM; IC50 [13]: > 100000 nM |
| CCOc1nc(C)c([N+](=O)[O-])c(-n2ccnc2C)n1 | inactive | >=10 | inactive | inactive | inactive | inactive | inactive | inactive | – | IC50 [7]: 670 nM |
| Cc1nc(N(C)Cc2ccccc2)nc(-n2ccnc2-c2ccccc2)c1[N+](=O)[O-] | inactive | >=10 | inactive | inactive | inactive | inactive | inactive | inactive | 5000 | – |
